Laboratory results from ChEMBL document CHEMBL3352639, “Synthesis and biological evaluation of thienopyrimidine derivatives as GPR119 agonists” (Bioorg Med Chem Lett, 2014).
Values belong to the compound of their own block, whether it stands above or below them. Calls of active or inactive are those of the source. No cut-off for these calls is given here.

Experiments:
[1] = target: T1, Glucose-dependent insulinotropic receptor (Homo sapiens) (UniProt Q8TDV5); experiment: Activation of human GPR119 expressed in CHO-K1 cells at 1 uM after 24 hrs by CRE-luciferase assay relative to GSK1292263; type: functional, cell-based
T1 sequence (whole entry): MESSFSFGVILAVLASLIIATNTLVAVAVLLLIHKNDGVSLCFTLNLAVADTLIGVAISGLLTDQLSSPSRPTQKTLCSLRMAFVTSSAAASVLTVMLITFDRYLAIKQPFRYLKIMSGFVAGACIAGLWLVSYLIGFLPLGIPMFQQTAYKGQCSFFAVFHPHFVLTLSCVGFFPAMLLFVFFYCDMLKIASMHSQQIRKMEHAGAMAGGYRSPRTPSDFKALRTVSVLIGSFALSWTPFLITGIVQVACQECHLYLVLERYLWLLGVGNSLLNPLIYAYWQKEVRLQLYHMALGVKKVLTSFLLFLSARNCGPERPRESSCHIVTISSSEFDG

[2] = target: T2, Glucose-dependent insulinotropic receptor (Homo sapiens, UniProt Q8TDV5); experiment: Agonist activity at human GPR119 expressed in CHO-K1 cells after 24 hrs by CRE-luciferase assay; type: functional, cell-based
T2 sequence (Q8TDV5 whole entry): T1 sequence (whole entry)

[3] = target: T3, Cytochrome P450 1A2 (Homo sapiens, UniProt P05177); experiment: Induction of CYP1A2 (unknown origin); type: ADME
T3 sequence (P05177 whole entry): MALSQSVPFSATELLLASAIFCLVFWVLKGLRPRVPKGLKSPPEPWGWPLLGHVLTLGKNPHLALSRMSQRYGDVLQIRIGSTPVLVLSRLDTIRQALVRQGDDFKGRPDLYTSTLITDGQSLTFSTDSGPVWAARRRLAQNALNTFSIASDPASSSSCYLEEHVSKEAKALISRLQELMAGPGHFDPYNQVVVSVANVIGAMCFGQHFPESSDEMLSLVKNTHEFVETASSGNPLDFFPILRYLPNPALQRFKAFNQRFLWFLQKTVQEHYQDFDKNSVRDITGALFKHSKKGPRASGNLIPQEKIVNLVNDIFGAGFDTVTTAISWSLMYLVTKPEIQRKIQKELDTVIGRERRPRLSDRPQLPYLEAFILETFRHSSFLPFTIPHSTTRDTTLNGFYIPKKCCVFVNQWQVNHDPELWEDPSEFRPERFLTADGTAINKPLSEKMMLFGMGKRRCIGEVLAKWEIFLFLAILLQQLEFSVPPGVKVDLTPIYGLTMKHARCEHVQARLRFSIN

[4] = target: T4, Cytochrome P450 2B6 (Homo sapiens, UniProt P20813); experiment: Inhibition of CYP2B6 (unknown origin); type: ADME
T4 sequence (P20813 whole entry): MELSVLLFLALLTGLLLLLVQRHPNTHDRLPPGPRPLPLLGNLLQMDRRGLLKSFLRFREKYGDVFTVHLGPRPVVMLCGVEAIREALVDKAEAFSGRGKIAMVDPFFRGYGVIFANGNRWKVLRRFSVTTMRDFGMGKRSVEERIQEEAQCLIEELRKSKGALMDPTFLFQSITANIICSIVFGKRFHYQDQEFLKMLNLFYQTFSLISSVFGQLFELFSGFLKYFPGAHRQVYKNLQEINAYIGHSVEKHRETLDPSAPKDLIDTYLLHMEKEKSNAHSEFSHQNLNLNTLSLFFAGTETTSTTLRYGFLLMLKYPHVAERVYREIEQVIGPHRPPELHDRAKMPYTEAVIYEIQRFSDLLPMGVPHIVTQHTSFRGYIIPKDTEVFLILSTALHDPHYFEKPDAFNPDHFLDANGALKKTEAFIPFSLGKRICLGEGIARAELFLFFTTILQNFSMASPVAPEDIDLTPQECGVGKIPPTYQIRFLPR

[5] = tested on: Mus musculus; experiment: Antidiabetic activity in C57BL/6 mouse assessed as reduction in plasma glucose AUC at 15 mg/kg by OGTT; type: functional, organism-based; parameters: dose 15 mg/kg
Outline: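 OGTT in normal mice, n = 7 per group. Plasma glucose was followed over the test, and efficacy was taken as the AUC of glucose concentration. Data are given as means ± SEM.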

[6] = Cytotoxicity against chinese hamster CHOK1 cells; type: cell-based; details: Cricetulus griseus, CHO-K1
[7] = tested on: HFL1; experiment: Cytotoxicity against human HFL1 cells; type: cell-based
[8] = target: Cytochrome P450 2C19 (Homo sapiens, UniProt P33261); experiment: Inhibition of CYP2C19 (unknown origin); type: ADME
Sequence of Cytochrome P450 2C19 (P33261 whole entry): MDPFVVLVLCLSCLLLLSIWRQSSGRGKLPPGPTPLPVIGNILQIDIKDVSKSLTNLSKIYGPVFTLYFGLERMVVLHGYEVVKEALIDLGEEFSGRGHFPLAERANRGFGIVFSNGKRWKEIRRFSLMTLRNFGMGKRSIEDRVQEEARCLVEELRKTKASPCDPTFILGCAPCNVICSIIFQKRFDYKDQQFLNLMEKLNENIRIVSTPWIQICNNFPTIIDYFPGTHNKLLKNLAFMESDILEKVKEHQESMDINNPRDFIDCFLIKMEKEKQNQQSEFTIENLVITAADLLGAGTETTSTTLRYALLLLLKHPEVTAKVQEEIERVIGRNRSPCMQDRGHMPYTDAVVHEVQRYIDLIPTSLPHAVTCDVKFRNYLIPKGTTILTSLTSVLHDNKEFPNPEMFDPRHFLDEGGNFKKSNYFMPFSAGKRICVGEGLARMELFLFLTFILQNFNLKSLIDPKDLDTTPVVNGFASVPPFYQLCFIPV

[9] = Metabolic stability in rat liver microsomes assessed as compound remaining at 1 uM after 30 mins by LC/MS/MS analysis; type: ADME; details: read-out: Stability
[10] = target: Cytochrome P450 2E1 (Homo sapiens, UniProt P05181); experiment: Induction of CYP2E1 (unknown origin); type: ADME
Sequence of Cytochrome P450 2E1 (P05181 whole entry): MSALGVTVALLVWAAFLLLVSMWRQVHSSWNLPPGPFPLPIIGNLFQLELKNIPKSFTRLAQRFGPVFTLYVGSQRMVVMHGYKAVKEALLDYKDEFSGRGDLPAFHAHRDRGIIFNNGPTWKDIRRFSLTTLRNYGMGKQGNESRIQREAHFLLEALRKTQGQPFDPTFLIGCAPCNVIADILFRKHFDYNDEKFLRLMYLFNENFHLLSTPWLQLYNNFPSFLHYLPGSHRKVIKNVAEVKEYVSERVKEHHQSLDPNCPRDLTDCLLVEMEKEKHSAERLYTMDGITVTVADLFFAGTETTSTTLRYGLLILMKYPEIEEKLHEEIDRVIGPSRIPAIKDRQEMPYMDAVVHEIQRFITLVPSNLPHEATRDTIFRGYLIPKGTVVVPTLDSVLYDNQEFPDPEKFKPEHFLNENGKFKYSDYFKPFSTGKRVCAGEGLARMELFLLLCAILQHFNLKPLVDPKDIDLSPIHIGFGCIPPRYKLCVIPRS

[11] = Metabolic stability in human liver microsomes assessed as compound remaining at 1 uM after 30 mins by LC/MS/MS analysis; type: ADME; details: read-out: Stability
[12] = target: T5, Cytochrome P450 2C9 (Homo sapiens, UniProt P11712); experiment: Induction of CYP2C9 (unknown origin); type: ADME
T5 sequence (P11712 whole entry): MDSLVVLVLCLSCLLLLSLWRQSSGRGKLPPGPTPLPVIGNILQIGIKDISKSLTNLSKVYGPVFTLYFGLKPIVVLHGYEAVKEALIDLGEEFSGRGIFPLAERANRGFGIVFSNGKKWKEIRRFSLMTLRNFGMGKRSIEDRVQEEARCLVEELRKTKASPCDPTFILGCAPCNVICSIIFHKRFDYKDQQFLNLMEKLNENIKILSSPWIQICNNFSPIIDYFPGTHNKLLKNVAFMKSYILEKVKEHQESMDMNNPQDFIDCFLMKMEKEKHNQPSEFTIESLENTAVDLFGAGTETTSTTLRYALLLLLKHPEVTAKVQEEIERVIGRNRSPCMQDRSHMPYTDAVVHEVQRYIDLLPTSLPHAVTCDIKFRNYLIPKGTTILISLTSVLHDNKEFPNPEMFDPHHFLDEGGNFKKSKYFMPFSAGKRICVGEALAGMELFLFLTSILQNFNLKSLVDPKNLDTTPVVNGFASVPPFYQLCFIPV

[13] = Cytotoxicity against mouse NIH/3T3 cells; type: cell-based; details: NIH3T3
[14] = target: T6, Cytochrome P450 3A4 (Homo sapiens, UniProt P08684); experiment: Induction of CYP3A4 (unknown origin); type: ADME
T6 sequence (P08684 whole entry): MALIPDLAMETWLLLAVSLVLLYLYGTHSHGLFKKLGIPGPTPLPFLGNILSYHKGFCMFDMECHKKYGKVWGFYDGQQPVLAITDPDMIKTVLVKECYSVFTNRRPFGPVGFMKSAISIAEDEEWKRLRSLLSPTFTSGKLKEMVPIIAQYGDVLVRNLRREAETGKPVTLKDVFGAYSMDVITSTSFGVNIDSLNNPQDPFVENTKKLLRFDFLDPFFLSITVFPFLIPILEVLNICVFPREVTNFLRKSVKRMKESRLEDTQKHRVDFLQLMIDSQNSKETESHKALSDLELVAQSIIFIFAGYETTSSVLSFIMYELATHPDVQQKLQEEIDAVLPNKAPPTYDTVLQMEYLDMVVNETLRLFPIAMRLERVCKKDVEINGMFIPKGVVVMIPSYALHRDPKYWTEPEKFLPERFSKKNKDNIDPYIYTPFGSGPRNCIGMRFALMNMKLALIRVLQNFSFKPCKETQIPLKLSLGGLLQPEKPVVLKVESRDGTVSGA

[15] = target: T4, Cytochrome P450 2B6; experiment: Induction of CYP2B6 (unknown origin); type: ADME
[16] = target: Cytochrome P450 2D6 (Homo sapiens, UniProt P10635); experiment: Inhibition of CYP2D6 (unknown origin); type: ADME
Sequence of Cytochrome P450 2D6 (P10635 whole entry): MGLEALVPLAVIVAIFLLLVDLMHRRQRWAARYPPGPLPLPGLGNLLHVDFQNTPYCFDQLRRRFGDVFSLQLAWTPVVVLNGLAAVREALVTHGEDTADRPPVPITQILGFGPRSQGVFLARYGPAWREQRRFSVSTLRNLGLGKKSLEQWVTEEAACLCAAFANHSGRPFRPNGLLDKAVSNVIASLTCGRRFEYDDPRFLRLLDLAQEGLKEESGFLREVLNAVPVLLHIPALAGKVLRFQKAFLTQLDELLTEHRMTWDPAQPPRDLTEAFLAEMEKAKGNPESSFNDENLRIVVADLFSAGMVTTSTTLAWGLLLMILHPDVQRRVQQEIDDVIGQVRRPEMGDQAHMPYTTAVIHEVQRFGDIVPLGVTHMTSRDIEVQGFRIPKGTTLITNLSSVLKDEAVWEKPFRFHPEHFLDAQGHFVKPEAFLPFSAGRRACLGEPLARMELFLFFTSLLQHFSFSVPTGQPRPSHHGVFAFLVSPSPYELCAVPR

[17] = tested on: Beta-TC6; experiment: Increase in glucose-stimulated insulin release in mouse BetaTC6 cells after 1 hr by ELISA; type: functional, cell-based
Outline: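 GSIS was measured in the TC-6 pancreatic beta-cell line exposed to compound over 10 nM to 100 nM, with insulin secretion read under glucose stimulation.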

[18] = target: hERG (KCNH2) (Homo sapiens, UniProt Q12809); experiment: Inhibition of human ERG at 10 uM
Sequence of hERG (KCNH2) (Q12809 whole entry): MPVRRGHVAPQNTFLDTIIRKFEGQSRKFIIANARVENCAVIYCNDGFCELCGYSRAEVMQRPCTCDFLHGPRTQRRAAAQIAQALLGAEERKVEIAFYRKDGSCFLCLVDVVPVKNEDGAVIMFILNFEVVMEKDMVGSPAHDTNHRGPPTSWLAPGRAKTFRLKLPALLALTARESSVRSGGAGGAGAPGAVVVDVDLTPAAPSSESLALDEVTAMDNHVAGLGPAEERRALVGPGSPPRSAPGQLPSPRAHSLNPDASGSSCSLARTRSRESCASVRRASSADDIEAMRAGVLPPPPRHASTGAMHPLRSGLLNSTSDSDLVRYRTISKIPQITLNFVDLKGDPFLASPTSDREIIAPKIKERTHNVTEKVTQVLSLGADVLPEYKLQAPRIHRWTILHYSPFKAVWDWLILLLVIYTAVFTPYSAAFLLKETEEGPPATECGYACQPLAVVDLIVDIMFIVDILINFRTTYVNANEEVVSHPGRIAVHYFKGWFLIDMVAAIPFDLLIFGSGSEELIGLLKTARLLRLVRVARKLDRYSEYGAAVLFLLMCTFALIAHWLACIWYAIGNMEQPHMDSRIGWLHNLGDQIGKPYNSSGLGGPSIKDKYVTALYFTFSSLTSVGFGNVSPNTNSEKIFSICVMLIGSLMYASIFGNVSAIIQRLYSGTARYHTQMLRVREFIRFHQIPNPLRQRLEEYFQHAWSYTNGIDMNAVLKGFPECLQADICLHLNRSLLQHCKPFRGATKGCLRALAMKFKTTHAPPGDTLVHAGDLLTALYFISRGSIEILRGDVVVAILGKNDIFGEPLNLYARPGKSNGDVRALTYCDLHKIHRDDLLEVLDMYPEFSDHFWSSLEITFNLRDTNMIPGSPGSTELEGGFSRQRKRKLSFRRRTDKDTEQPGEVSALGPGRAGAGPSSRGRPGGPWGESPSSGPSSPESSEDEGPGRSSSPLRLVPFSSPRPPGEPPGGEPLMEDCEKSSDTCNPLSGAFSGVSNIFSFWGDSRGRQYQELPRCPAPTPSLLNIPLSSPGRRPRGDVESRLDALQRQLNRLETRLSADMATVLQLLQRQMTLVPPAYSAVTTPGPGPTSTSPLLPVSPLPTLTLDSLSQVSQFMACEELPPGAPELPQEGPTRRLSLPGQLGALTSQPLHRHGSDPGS
Outline: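 hERG liability was assessed in a binding-assay format, reported as percent inhibition with the compound at 10 μM.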

[19] = target: T7, Cytochrome P450 2A6 (Homo sapiens, UniProt P11509); experiment: Inhibition of CYP2A6 (unknown origin); type: ADME
T7 sequence (P11509 whole entry): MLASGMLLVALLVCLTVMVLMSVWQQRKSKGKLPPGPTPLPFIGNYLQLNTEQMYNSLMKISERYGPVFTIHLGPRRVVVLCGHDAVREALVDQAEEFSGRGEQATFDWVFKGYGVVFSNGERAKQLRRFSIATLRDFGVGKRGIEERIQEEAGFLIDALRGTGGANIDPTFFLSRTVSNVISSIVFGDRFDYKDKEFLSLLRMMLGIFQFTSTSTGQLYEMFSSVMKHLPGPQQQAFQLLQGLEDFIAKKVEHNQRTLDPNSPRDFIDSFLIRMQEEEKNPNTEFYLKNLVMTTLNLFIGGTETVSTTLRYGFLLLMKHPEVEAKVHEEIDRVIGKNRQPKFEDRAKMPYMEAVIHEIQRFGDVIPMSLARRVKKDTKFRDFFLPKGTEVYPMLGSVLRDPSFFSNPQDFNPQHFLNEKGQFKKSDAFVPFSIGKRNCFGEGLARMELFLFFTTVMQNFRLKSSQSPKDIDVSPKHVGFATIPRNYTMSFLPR

[20] = target: T5, Cytochrome P450 2C9; experiment: Inhibition of CYP2C9 (unknown origin); type: ADME
[21] = tested on: L929; experiment: Cytotoxicity against mouse L929 cells; type: cell-based
[22] = target: T3, Cytochrome P450 1A2; experiment: Inhibition of CYP1A2 (unknown origin); type: ADME
[23] = target: T6, Cytochrome P450 3A4; experiment: Inhibition of CYP3A4 (unknown origin); type: ADME

SMILES: CC(C)NC(=O)N1CCC(N(C)c2ncnc3cc(-c4ccc(S(C)(=O)=O)cc4)sc23)CC1
Activity [1]: 49%

SMILES: CC(C)(C)OC(=O)N1CCC(Oc2ncnc3cc(-c4ccc(S(C)(=O)=O)cc4)sc23)CC1
EC50 [2]: 100 nM | Activity [1]: 64%

SMILES: CCc1cnc(N2CCC(Oc3ncnc4cc(-c5ccc(S(C)(=O)=O)cc5)sc34)CC2)nc1
EC50 [2]: 240 nM | Activity [1]: 75%

SMILES: CCc1cnc(N2CCC(Nc3ncnc4cc(-c5ccc(S(C)(=O)=O)cc5)sc34)CC2)nc1
Activity [1]: 49%

SMILES: CC(C)S(=O)(=O)N1CCC(N(C)c2ncnc3cc(-c4ccc(S(C)(=O)=O)cc4)sc23)CC1
EC50 [2]: 1200 nM | Activity [1]: 70%

Now from value to compound, other results behind:

Activity [1]: 65%
SMILES: CN(c1ncnc2cc(-c3ccc(S(C)(=O)=O)cc3F)sc12)C1CCN(C(=O)C2CC2)CC1

EC50 [2]: 26 nM | Activity [1]: 105%
SMILES: CN(c1ncnc2cc(-c3ccc(S(C)(=O)=O)cc3F)sc12)C1CCN(C(=O)OC2(C)CC2)CC1

EC50 [2]: 82 nM | Activity [1]: 67%
SMILES: CC(C)OC(=O)N1CCC(N(C)c2ncnc3cc(-c4ccc(S(C)(=O)=O)cc4)sc23)CC1

EC50 [2]: 173 nM | Activity [1]: 72%
SMILES: CN(c1ncnc2cc(-c3ccc(S(C)(=O)=O)cc3)sc12)C1CCN(C(=O)C2CC2)CC1

Activity [3]: Not Active | inhibition (INH) [4]: Not Active | inhibition (INH) [8]: Not Active | EC50 [2]: 3 nM | remaining at 0.5 h, 1 µM [9]: > 95% | Activity [10]: Not Active | remaining at 0.5 h, 1 µM [11]: > 95% | Activity [12]: Not Active | Activity [14]: Not Active | Activity [15]: Not Active | inhibition (INH) [16]: Not Active | inhibition (INH) [19]: Not Active | IC50 [20]: 76800 nM | inhibition (INH) [22]: Not Active | inhibition (INH) [23]: Not Active | Activity [1]: 94%
SMILES: CN(c1ncnc2cc(-c3ccc(S(C)(=O)=O)cc3F)sc12)C1CCN(C(=O)OC(C)(C)C)CC1
Activity [5]: Active | IC50 [6]: 53400 nM | IC50 [7]: > 100000 nM | IC50 [13]: 49800 nM | Activity [17]: Dose-dependent effect | inhibition at 10 µM [18]: 13% | IC50 [21]: 65800 nM

Activity [1]: 45%
SMILES: CCN(c1ncnc2cc(-c3ccc(S(C)(=O)=O)cc3F)sc12)C1CCN(C(=O)OC(C)(C)C)CC1
